Reference: ChEMBL document CHEMBL4428050, “Design, Synthesis, and Biological Evaluation of Substituted Pyrimidines as Potential Phosphatidylinositol 3-Kinase (PI3K) Inhibitors” (J Med Chem, 2016)
pIC50: −log10 of the molar value.

Experiments:
[1] = Inhibition of PI3K p110alpha/p85 (unknown origin) using PIP2/ATP as substrate after 1 hr by kinase glo luminescent assay; parameters: species or system Homo sapiens
Method in brief: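 PI3K p110α activity read by Kinase-Glo Plus luminescence. IC50 is the mean of triplicate measurements.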

DU-145 = experiment: Antiproliferative activity against human DU145 cells after 72 hrs by CCK8 assay; assay type: functional, cell-based
SK-BR-3 = experiment: Antiproliferative activity against human SK-BR-3 cells after 72 hrs by CCK8 assay; assay type: functional, cell-based; details: SK-BR-3, 72 h
BGC-823 = experiment: Antiproliferative activity against human BGC823 cells after 72 hrs by CCK8 assay; assay type: functional, cell-based
K562 = experiment: Antiproliferative activity against human K562 cells after 72 hrs by CCK8 assay; assay type: functional, cell-based
MCF7 = experiment: Antiproliferative activity against human MCF7 cells after 72 hrs by CCK8 assay; assay type: functional, cell-based
U-937 = experiment: Antiproliferative activity against human U937 cells after 72 hrs by CCK8 assay; assay type: functional, cell-based
MOLT-4 = experiment: Antiproliferative activity against human MOLT4 cells after 72 hrs by CCK8 assay; assay type: functional, cell-based
HeLa = experiment: Antiproliferative activity against human HeLa cells after 72 hrs by CCK8 assay; assay type: functional, cell-based
A549 = experiment: Antiproliferative activity against human A549 cells after 72 hrs by CCK8 assay; assay type: functional, cell-based
A-431 = experiment: Antiproliferative activity against human A431 cells after 72 hrs by CCK8 assay; assay type: functional, cell-based; details: Homo sapiens, A-431, 72 h
PC-3 = experiment: Antiproliferative activity against human PC3 cells after 72 hrs by CCK8 assay; assay type: functional, cell-based; details: PC-3, 72 h
MDA-MB-231 = experiment: Antiproliferative activity against human MDA-MB-231 cells by WST8 assay; assay type: functional, cell-based
PANC-1 = experiment: Antiproliferative activity against human PANC1 cells after 72 hrs by CCK8 assay; assay type: functional, cell-based; details: Homo sapiens, PANC-1, 72 h
NCI-N87 = experiment: Antiproliferative activity against human NCI-N87 cells after 72 hrs by CCK8 assay; assay type: functional, cell-based; details: Homo sapiens, NCI-N87, 72 h
HL-60 = experiment: Antiproliferative activity against human HL60 cells after 72 hrs by CCK8 assay; assay type: functional, cell-based; details: HL-60, 72 h
SGC-7901 = experiment: Antiproliferative activity against human SGC7901 cells after 72 hrs by CCK8 assay; assay type: functional, cell-based; details: SGC-7901, 72 h
Huh-7 = experiment: Antiproliferative activity against human HuH7 cells after 72 hrs by CCK8 assay; assay type: functional, cell-based; details: Huh-7, 72 h
HT-1080 = experiment: Antiproliferative activity against human HT1080 cells after 72 hrs by CCK8 assay; assay type: functional, cell-based; details: HT-1080, 72 h
Bel-7402 = experiment: Antiproliferative activity against human Bel7402 cells after 72 hrs by CCK8 assay; assay type: functional, cell-based; details: Bel-7402, 72 h

Row | SMILES | pIC50 [1] | pIC50 (DU-145; Homo sapiens, DU-145, 72 h) | pIC50 (SK-BR-3) | pIC50 (K562; Homo sapiens, K562, 72 h) | pIC50 (MCF7; Homo sapiens, MCF7, 72 h) | pIC50 (U-937; Homo sapiens, U-937, 72 h) | pIC50 (MOLT-4; Homo sapiens, MOLT-4, 72 h) | pIC50 (HeLa; Homo sapiens, HeLa, 72 h) | pIC50 (A549; Homo sapiens, A549, 72 h) | pIC50 (A-431) | pIC50 (PANC-1) | pIC50 (NCI-N87) | further results
1 | C[C@@H]1CN(c2cc(-c3cnc(N)cc3C(F)(F)F)nc(N3C[C@@H]4OCCO[C@@H]4C3)n2)C[C@H](C)O1 | 5.24 |  |  |  |  |  |  |  |  |  |  |  | 
2 | C[C@@H]1CN(c2nc(N3C[C@@H](C)O[C@@H](C)C3)c3ccc(-c4cnc(N)cc4C(F)(F)F)cc3n2)C[C@H](C)O1 | < 5.00 |  |  |  |  |  |  |  |  |  |  |  | 
3 | Nc1ncc(-c2cc(N3CCOCC3)nc(N3C[C@H]4OCCO[C@@H]4C3)n2)cn1 (racemic) | 6.89 |  |  |  |  |  |  |  |  |  |  |  | 
4 | Nc1cc(C(F)(F)F)c(-c2cc(N3CCOCC3)nc(N3C[C@H]4OCCO[C@@H]4C3)n2)cn1 | 7.21 | 4.82 | 5.46 | 5.20 | 5.13 | 5.47 | 5.71 | 5.12 | 5.19 |  |  |  | pIC50 (BGC-823; Homo sapiens, BGC-823, 72 h): 5.18
5 | Oc1cccc(-c2nc(N3CCOCC3)c3oc4ncccc4c3n2)c1 [PI-103] | 8.13 |  |  |  |  |  |  |  |  |  |  |  | 
6 | Nc1cc(C(F)(F)F)c(-c2cc(N3CCOCC3)nc(N3C[C@@H]4OCCO[C@H]4C3)n2)cn1 | 7.46 |  | 5.80 |  |  |  |  |  |  |  |  |  | pIC50 (DU-145; du-145): 5.31; pIC50 (BGC-823; bgc-823): 5.55; pIC50 (K562; k562): 5.59; pIC50 (MCF7; mcf7): 5.42; pIC50 (U-937; u-937): 5.82; pIC50 (MOLT-4; molt-4): 6.01; pIC50 (HeLa; hela): 5.61; pIC50 (A549; a549): 5.60
7 | C[C@@H]1CN(c2cc(-c3cnc(N)cc3C(F)(F)F)nc(N3C[C@@H](C)O[C@@H](C)C3)n2)C[C@H](C)O1 | < 5.00 |  |  |  |  |  |  |  |  |  |  |  | 
8 | CS(=O)(=O)N1CCN(c2ccc(Nc3nc(-c4cnc(N)cc4C(F)(F)F)cc(N4CCOCC4)n3)cc2)CC1 | 7.51 | 5.17 | 5.79 | 4.95 | 5.30 | 5.62 | 5.95 | < 4.00 | 5.26 | 5.23 | 5.63 | 5.89 | pIC50 (PC-3): 5.13; pIC50 (MDA-MB-231): 5.27; pIC50 (HL-60): 6.03
9 | Nc1cc(C(F)(F)F)c(-c2cc(N3CCOCC3)nc(Nc3cccc(N4CCOCC4)c3)n2)cn1 | 6.93 | 6.00 | 5.19 | 4.83 | 4.78 | 4.98 | 5.39 | < 4.00 | 5.34 | 4.94 | 5.07 | 5.33 | pIC50 (PC-3): 5.66; pIC50 (MDA-MB-231): 5.14; pIC50 (HL-60): 5.36
10 | Nc1cc(C(F)(F)F)c(-c2cc(N3C[C@@H]4OCCO[C@@H]4C3)nc(N3CCOCC3)n2)cn1 | 6.05 | < 5.00 |  | < 5.00 |  |  |  |  |  |  |  |  | 
11 | Nc1cc(C(F)(F)F)c(-c2cc(N3C[C@H]4OCCO[C@@H]4C3)nc(N3CCOCC3)n2)cn1 (racemic) | 6.43 | 5.15 |  | 5.50 | 5.14 | 5.54 | 5.49 | 5.27 | 5.25 | 5.52 | 5.22 | 5.21 | pIC50 (SGC-7901): 5.32; pIC50 (BGC-823; Homo sapiens, BGC-823, 72 h): 5.36; pIC50 (Huh-7): 5.20; pIC50 (HT-1080): 5.25; pIC50 (Bel-7402): 5.19
12 | Nc1cc(C(F)(F)F)c(-c2nc(N3CCOCC3)nc(N3C[C@@H]4OCCO[C@H]4C3)n2)cn1 | 7.42 | 5.97 | 5.44 | 4.61 | 5.03 | 5.26 | 5.68 | < 4.00 | 5.02 | 4.49 | 5.12 | 5.56 | pIC50 (PC-3): 5.20; pIC50 (MDA-MB-231): 4.92; pIC50 (HL-60): 5.31
13 | Nc1cc(C(F)(F)F)c(-c2cc(N3CCOCC3)nc(Nc3ccc(N4CCOCC4)cc3)n2)cn1 | 7.59 | < 5.00 | 5.57 | 5.06 | 5.03 | 5.46 | 5.75 | 5.16 | 5.11 |  |  |  | pIC50 (BGC-823; Homo sapiens, BGC-823, 72 h): 5.08
